Test results from paper PMC8798964 (Translational Cancer Research, 2021).
Like-named read-outs stand apart in the source and are kept apart here.

Experiments:
[1] = Pharmacokinetic study: plasma and brain concentration after a single oral dose; format: in vivo, SD rats; conditions: for Kp: male, SD, rat, brain/plasma, po
How it was run: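 Male SD rats (219.0–260.5 g), fasted overnight until 4 h post-dose, given one oral dose of 10, 15 or 55 mg/kg depending on compound. n=3 per time point (0.25–24 h). Jugular blood in K2EDTA; plasma by spinning at 4 °C. Brains taken after decapitation, homogenised in 3-fold saline. Samples precipitated with acetonitrile plus internal standards, then LC-MS/MS. Brain/plasma ratio calculated at Cmax.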

PCNSL = conditions: cited from earlier work
SU-DHL-6 cells = test: Apoptosis assay; format: cell-based
How it was run: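 SU-DHL-6 cells kept in RPMI 1640 with 10% heat-inactivated FBS and penicillin/streptomycin at 37 °C, 5% CO2. Seeded at 4×10^5/mL and left 24 h, then exposed to one of three concentrations of test compound, or DMSO control, for 24 or 48 h. Stained with Annexin V/7-AAD and read by flow cytometry. Live, early apoptotic and late apoptotic/dead populations counted.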

[2] = Ibrutinib concentration in CSF of a PCNSL patient; format: in vivo; conditions: human, po, 560 mg
[3] = phase II, monotherapy 560 mg/day, intent-to-treat analysis

SMILES	Kp [1]	ORR rate (PCNSL; phase I/II trial, relapsed/refractory PCNSL patients) [%]	Induction of apoptosis (SU-DHL-6 cells; SU-DHL-6, three concentrations, 24 or 48 hours)	concentration at 2 h [2] [ng/mL]	Disease control rate (PCNSL; phase II, monotherapy 560 mg/day, evaluable patients) [%]	Disease control rate (PCNSL; [3]) [%]	Stable diseases (PCNSL; [3]) [%]	Objective response rate (ORR) (PCNSL; recurrent PCNSL patients, single drug, two clinical trials)	Clinical responses (PCNSL; refractory and recurrent PCNSL, 10 of 13 patients) [%]	Patients who achieved CR (PCNSL; refractory and recurrent PCNSL, cohort of 13)	Induction of apoptosis (SU-DHL-6 cells; SU-DHL-6, 0.5 µM)	Induction of apoptosis (SU-DHL-6 cells; SU-DHL-6, 5 µM, 24 and 48 hours)	Induction of apoptosis (SU-DHL-6 cells; SU-DHL-6, 50 µM, 24 and 48 hours)	Unbound concentration in brain ([1]; SD rats, 15 mg/kg orally, 4 hours after administration)	Pro-apoptosis effect (SU-DHL-6 cells; SU-DHL-6, 50 µM, after another 24 hours (48 h))	Induction of apoptosis (SU-DHL-6 cells; SU-DHL-6, 24 hours, 0.5 µM or higher)	Induction of apoptosis (SU-DHL-6 cells; SU-DHL-6, lower concentration, after another 24 hours (48 h))
CC#CC(=O)N1CC[C@@H](n2c(=O)n(-c3ccc(Oc4ccccc4)cc3)c3c(N)ncnc32)C1 [tirabrutinib]	0.085	64	only induced when cells were treated with high dose tirabrutinib for a relatively longer period of time (50 µM, 48 h)	–	–	–	–	–	–	–	–	–	–	–	–	–	–
C=CC(=O)N1CCC[C@@H](n2nc(-c3ccc(Oc4ccccc4)cc3)c3c(N)ncnc32)C1 [ibrutinib]	0.098	–	–	0.309	70	62	10	50–70%	77	five	not observed	subtle	prominent	–	–	–	–
C=CC(=O)N1CCC([C@@H]2CCNc3c(C(N)=O)c(-c4ccc(Oc5ccccc5)cc4)nn32)CC1 [zanubrutinib]	0.035	–	–	–	–	–	–	–	–	–	–	–	–	below the limit of detection	maintained	good ability in inducing cell apoptosis	cells recovered from apoptosis
